{"source": "paper PMC3680370", "about": "(Journal of medicinal chemistry, 2012)", "key": {"[1]": {"assay": "Brain bioavailability by LC-MS/MS", "assay_type": "in vivo", "conditions": "mice, 20 min after i.p. administration; for MZ metabolite in the brain after NO-chimera administration: metabolite 22a from 32a, 26 from 28", "procedure,_shortened": "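Male C57BL/6 mice (8–10 weeks, 20–25 g) got one i.p. dose of 4.5 μmol/kg, equimolar with the parent methylthiazole, at 0.1 ml/25 g; four mice per drug. Brains were taken 20 min post-dose and extracted with cold acetonitrile/MeOH (1:1) plus internal standard. After homogenising, 4°C centrifugation and re-extraction, extracts were cleared at −20°C and dried under N2. Analytes were measured by C18 HPLC (formic acid gradient).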"}, "[2]": {"tested_on": "primary cortical cultures", "assay_type": "cell-based, rat", "conditions": "drug 50 μM; for effect of GABAA blockade by picrotoxin on neuroprotection: picrotoxin 100 μM added 1 h before glutamate 100 μM, MTT at 24 h", "procedure,_shortened": "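Cortical neurons from E17 Sprague Dawley rat embryos, plated at 3×10^5 cells/cm2 on poly-L-lysine and switched to serum-free neurobasal/B27 at 24 h, were used at 10–11 DIV. Picrotoxin 100 μM was given 1 h before glutamate 100 μM, or omitted in a parallel run. Test compound or muscimol (50 μM final) followed 1 h after glutamate. MTT survival at 24 h was normalised to vehicle controls; mean ± SEM, n=6.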"}, "[3]": {"assay": "Stability of NO-chimera in neutral phosphate buffer", "assay_type": "physicochemical", "conditions": "for stability in phosphate buffer: phosphate buffer 100 mM, pH 7.4, room temperature, HPLC-UV or LC-MS", "procedure,_shortened": "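NO-chimeras were incubated in 100 mM phosphate buffer, pH 7.4, at room temperature in the HPLC autosampler. Aliquots were injected repeatedly, at intervals set by each compound's stability (about 7 or 67 min). Analysis used reverse-phase C18 HPLC with UV at 254 nm and a water/methanol vs acetonitrile gradient with 0.1% formic acid. Percent remaining was the parent:internal-standard peak-area ratio over the time-zero value.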"}, "rabbits": {"tested_on": "rabbits", "conditions": "cited from earlier work"}, "[4]": {"tested_on": "primary cortical cultured neurons", "assay": "Transient OGD followed by reoxygenation in primary neuronal cultures", "assay_type": "cell-based, rat", "conditions": "for neuroprotection against OGD: primary neurons, 50 μM", "procedure,_shortened": "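Cortical neurons came from E17 Sprague Dawley rat embryos. They were plated at 3×10^5 cells/cm2 on poly-L-lysine, then kept in serum-free neurobasal/B27 medium. On day 8–10, cultures had 2 h OGD at 37°C (95% N2/5% CO2) in deoxygenated, glucose-free HEPES-buffered salt solution, pH 7.4. They then had 24 h normoxic reoxygenation in fresh medium. Test compound (50 μM) was present throughout. Viability was read by MTT, death by LDH.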"}, "SH-SY5Y cell cultures": {"tested_on": "SH-SY5Y cell cultures", "assay": "Excitotoxic insults", "assay_type": "cell-based, human", "conditions": "excitotoxic insults including glutamate, NMDA, OGD; data not shown"}, "[5]": {"tested_on": "rat primary cortical neurons", "assay": "NMDA induced cytotoxicity in primary neurons", "assay_type": "cell-based", "conditions": "NMDA 100 μM; compounds 50 μM"}, "[6]": {"tested_on": "rats with cognitive deficits in the cholinergic systems of the basal forebrain", "conditions": "cited from earlier work"}}, "data": [{"compound": "Cc1ncsc1C(CO[N+](=O)[O-])c1ccccc1", "note": "(stereo not drawn) [32a, β-phenyl-(4-methyl-5-thiazolyl)ethane-1-nitrate]", "values": [{"measurement": "brain bioavailability of NO-chimera", "setting": "[1]", "result": "good brain bioavailability"}, {"measurement": "MZ metabolite in the brain after NO-chimera administration", "setting": "[1]", "result": "observed in the brain"}]}, {"compound": "Cc1ncsc1C(CO)n1cc(-c2cccnc2)nn1", "note": "(stereo not drawn) [compound 26, [1-[β-(4-Methyl-5-thiazolyl)ethanol]-4-(3-pyridinyl)]-1H-1,2,3-triazole]", "values": [{"measurement": "effect of GABAA blockade by picrotoxin on neuroprotection", "setting": "[2]", "result": "intermediate neuroprotective mechanisms"}]}, {"compound": "Cc1ncsc1C(CO)c1ccccc1", "note": "(stereo not drawn) [22a, β-phenyl-4-methyl-5-thiazoleethanol]", "values": [{"measurement": "effect of GABAA blockade by picrotoxin on neuroprotection", "setting": "[2]", "result": "mirrored that by muscimol"}]}, {"compound": "Cc1ncsc1C(OCCOCCO[N+](=O)[O-])c1ccccc1", "note": "(centres unmarked) [compound 40, 1-nitrooxy-2-[2-[(4-methyl-5-thiazolyl)phenylmethoxy]ethoxy]ethane]", "values": [{"measurement": "stability in phosphate buffer", "setting": "[3]", "result": "stability over 5 days at room temperature"}]}, {"compound": "Cc1ncsc1C(NC(=O)C1(CO[N+](=O)[O-])CC1)c1ccccc1", "note": "(centres unmarked) [compound 44, N-[(4-methyl-5-thiazolyl)phenylmethyl]-1-[(nitrooxy)methyl]cyclopropanecarboxamide]", "values": [{"measurement": "stability in phosphate buffer", "setting": "[3]", "result": "stable"}]}, {"compound": "Cc1ncsc1C(NC(=O)OCCCCO[N+](=O)[O-])c1ccccc1", "note": "(centres unmarked) [compound 43, N-[(4-Methyl-5-thiazolyl)phenylmethyl]-[4-(nitrooxy)butyl] carbamate]", "values": [{"measurement": "stability in phosphate buffer", "setting": "[3]", "result": "stable"}]}, {"compound": "Cc1ncsc1CCO", "note": "[HMZ, 5-(2-hydroxyethyl)-4-methylthiazole]", "values": [{"measurement": "anticonvulsant activity", "setting": "rabbits", "result": "anticonvulsant agent"}]}, {"compound": "Cc1ncsc1C(CO[N+](=O)[O-])n1cc(-c2cccnc2)nn1", "note": "(stereo not drawn) [compound 28, β-(4-methyl-5-thiazolyl)-[4-(3-pyridinyl)-1H-1,2,3-Triazole-1-ethane]-1-nitrate]", "values": [{"measurement": "stability in phosphate buffer", "setting": "[3]", "result": "stability over 5 days at room temperature"}, {"measurement": "MZ metabolite in the brain after NO-chimera administration", "setting": "[1]", "result": "readily detected"}]}, {"compound": "4-Butyl-1-[(4-methyl-5-thiazolyl)phenylmethyl]-1H-1,2,3-triazole [5a]", "values": [{"measurement": "% normalized to CMZ after OGD", "setting": "[4]; test compounds 50 μM during 2-hour OGD and 24-hour reoxygenation, MTT assay at 24 h normalized to vehicle (0% survival) and CMZ (100% survival), mean ± SEM (n=6)", "result": "26.8 ± 5.2", "unit": "%"}]}, {"compound": "Cc1ncsc1C(c1ccccc1)n1cc(-c2cncc(O)c2)nn1", "note": "(centres unmarked) [compound 16, 5-[1-[(4-Methyl-5-thiazolyl)phenylmethyl]-1H-1,2,3-triazol-4-yl]-3-pyridinol]", "values": [{"measurement": "neuroprotection against OGD", "setting": "[4]", "result": "retained neuroprotective efficacy comparable to CMZ"}]}, {"compound": "Cc1ncsc1CCCl", "note": "[CMZ, clomethiazole, reference compound]", "values": [{"measurement": "neuroprotection in SH-SY5Y cells", "setting": "SH-SY5Y cell cultures", "result": "did not produce robust and reproducible neuroprotection"}, {"measurement": "neuroprotection against NMDA induced cytotoxicity", "setting": "[5]", "result": "inhibited reproducibly"}]}, {"compound": "NCc1cc(O)no1", "note": "[muscimol, Muscimol, reference compound]", "values": [{"measurement": "neuroprotection against glutamate toxicity", "setting": "[2]; glutamate 100 μM, 24 h, MTT", "result": "effective neuroprotection"}, {"measurement": "effect of GABAA blockade by picrotoxin on neuroprotection", "setting": "[2]", "result": "lost and reversed"}]}, {"compound": "Cc1ncsc1C(CO[N+](=O)[O-])n1nncc1-c1cccnc1", "note": "(stereo not drawn) [compound 29, β-(4-methyl-5-thiazolyl)-[5-(3-pyridinyl)-1H-1,2,3-Triazole-1-ethane]-1-nitrate]", "values": [{"measurement": "stability in phosphate buffer", "setting": "[3]", "result": "stability over 5 days at room temperature"}]}, {"compound": "Cc1ncsc1C(c1ccccc1)n1cc(-c2cccnc2)nn1", "note": "(centres unmarked) [5d, 3-[1-[(4-methyl-5-thiazolyl)phenylmethyl]-1H-1,2,3-triazol-4-yl]pyridine]", "values": [{"measurement": "neuroprotection against OGD", "setting": "[4]", "result": "excellent neuroprotectant"}, {"measurement": "neuroprotection against NMDA induced cytotoxicity", "setting": "[5]", "result": "excellent neuroprotectant"}]}, {"compound": "Cc1ncsc1C(Cc1ccccc1)O[N+](=O)[O-]", "note": "(stereo not drawn) [compound 33, α-(Phenylmethyl)-(4-methyl-5-thiazolyl)methanenitrate]", "values": [{"measurement": "stability in phosphate buffer", "setting": "[3]", "result": "stability over 5 days at room temperature"}]}, {"compound": "Cc1ncsc1CCO[N+](=O)[O-]", "note": "[compound 1]", "values": [{"measurement": "learning and memory", "setting": "[6]", "result": "significantly improved learning and memory"}]}, {"compound": "Cc1ncsc1C(OC(=O)C1(CO[N+](=O)[O-])CC1)c1ccccc1", "note": "(centres unmarked) [compound 36, [1-[(nitrooxy)methyl]cyclopropanecarboxyl]-[(4-methyl-5-thiazolyl)phenylmethyl] ester]", "values": [{"measurement": "half-life", "setting": "[3]; phosphate buffer, pH 7.4", "result": "~30", "unit": "min"}]}, {"compound": "Cc1ncsc1C(OCCOCCO)c1ccccc1", "note": "(centres unmarked) [compound 41, [2-[(4-methyl-5-thiazolyl)phenylmethoxy]ethoxy]ethanol]", "values": [{"measurement": "effect of GABAA blockade by picrotoxin on neuroprotection", "setting": "[2]", "result": "intermediate neuroprotective mechanisms"}]}]}
